The text below walks through data of ChEMBL document CHEMBL1150817, “Annomolin and annocherimolin, new cytotoxic annonaceous acetogenins from Annona cherimolia seeds” (J Nat Prod, 2001).

≈ marks a conversion by molar mass, not a printed value.

As a reminder, the LC50 is the concentration that kills 50% of the test population. A lower LC50 goes with a more lethal substance.

In series [1] the test system is A549. Put plainly: Cytotoxicity against human A549 cells after 7 days by MTT assay. The conditions noted are these: A549, 168 h, read-out: ED50 (the source's name). It counts as functional. The gist of the method: (§1)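 Seven-day in vitro MTT assay run at the Purdue Cancer Center cell culture laboratory under standard protocols. Cell lines were A-549 lung carcinoma, MCF-7 breast carcinoma, HT-29 colon adenocarcinoma, A-498 kidney carcinoma, PC-3 prostate adenocarcinoma and MIA PaCa-2 pancreatic carcinoma. Adriamycin served as the positive control.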
Background: Tetrazolium dyes change colour on reduction, which living cells bring about.

The subject of series [2] is A498. Put plainly: Cytotoxicity against human A498 cells after 7 days by MTT assay. The following applies: for EC50: Homo sapiens, A498, 168 h, read-out: ED50 (the source's name). The format is functional. The gist of the method: as §1
For series [3], the system named is HT-29. Put plainly: Cytotoxicity against human HT-29 cells after 7 days by MTT assay. It counts as functional. A digest of the protocol:
as §1

Series [4] relates to PC-3. Put plainly: Cytotoxicity against human PC3 cells after 7 days by MTT assay. The format is functional. The following applies: for EC50: Homo sapiens, PC-3, 168 h, read-out: ED50 (the source's name). A digest of the protocol:
as §1

For series [5], the system named is MCF7. Put plainly: Cytotoxicity against human MCF7 cells after 7 days by MTT assay. It counts as functional. The gist of the method:
as §1

The test system of series [6] is MIA PaCa-2. Description: Cytotoxicity against human MIAPaCa2 cells after 7 days by MTT assay. It counts as functional. The following applies: for EC50: Homo sapiens, MIA PaCa-2, 168 h, read-out: ED50 (the source's name). A digest of the protocol:
as §1

A short description of series [7]: Toxicity to Artemia salina. The format is organism-based. The conditions noted are these: in vivo. A digest of the protocol:
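Brine shrimp lethality test (BST) on larvae, run routinely on extracts, fractions and isolated compounds during activity-directed fractionation.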

On to `CCCCCCCCCCCC/C=C\CC[C@@H](O)[C@H]1CC[C@H]([C@H](O)CCCC(O)CCCC[C@@H](O)CC2=C[C@H](C)OC2=O)O1` (stereo not given in full) [ANNOCHERIMOLIN], for which the EC50 came to 1.56 µg/mL (≈ 2.5 µM) in series [1], 0.153 µg/mL (≈ 0.246 µM) in series [2] and 1.02 µg/mL (≈ 1.64 µM) in series [4]. The ED50 is 2.49 ×10⁻⁶ ug/ml in series [3], 4.06 ×10⁻⁶ ug/ml in series [5] and 1.2 ×10⁻⁵ ug/ml in series [6]. The compound also returned an LC50 in series [7] of 0.0058 µg/mL (≈ 0.00931 µM).
Consider `CCCCCCCCCCCCCC[C@H](O)[C@@H]1CC[C@@H](CCCCC[C@@H](O)[C@H](O)CC[C@@H](O)CC2=C[C@H](C)OC2=O)O1` [ANNOMOLIN], for which the EC50 in series [1] was 2.37 µg/mL (≈ 3.97 µM); in series [6], 2.18 µg/mL (≈ 3.65 µM). In addition, the ED50 in series [2] was found to be 6.88 ×10⁻⁴ ug/ml; in series [3], 8.92 ×10⁻⁵ ug/ml; in series [4] it was 5.39 ×10⁻⁶ ug/ml; in series [5], 1.15 ×10⁻⁴ ug/ml. In series [7], this compound had an LC50 of 0.0094 µg/mL (≈ 0.0157 µM).
Take `COc1cccc2c1C(=O)c1c(O)c3c(c(O)c1C2=O)C[C@@](O)(C(=O)CO)C[C@@H]3O[C@H]1C[C@H](N)[C@H](O)[C@H](C)O1` [DOXORUBICIN]: the EC50 turned out to be 0.00113 µg/mL (≈ 0.00208 µM) in series [1]; 0.00226 µg/mL (≈ 0.00416 µM) in series [2]; 0.0128 µg/mL (≈ 0.0235 µM) in series [3] (Homo sapiens, HT-29, 168 h, read-out: ED50 (the source's name)); 0.0502 µg/mL (≈ 0.0924 µM) in series [4]; 0.0182 µg/mL (≈ 0.0335 µM) in series [5] (Homo sapiens, MCF7, 168 h, read-out: ED50 (the source's name)); 0.00262 µg/mL (≈ 0.00482 µM) in series [6].
